pIC50: −log10 of the molar value. Calls of active or inactive are those of the source. No cut-off for these calls is given here.
Experiments:
[1] = biological target: T1, Proteasome Macropain subunit MB1 (Homo sapiens) (UniProt P28074); experiment: Inhibition of chymotrypsin-like activity of human constitutive 20S proteasome beta 5 subunit using […] at 0.3 uM incubated for 5 mins prior to […] measured after 1 hr by ELISA
T1 sequence (whole entry): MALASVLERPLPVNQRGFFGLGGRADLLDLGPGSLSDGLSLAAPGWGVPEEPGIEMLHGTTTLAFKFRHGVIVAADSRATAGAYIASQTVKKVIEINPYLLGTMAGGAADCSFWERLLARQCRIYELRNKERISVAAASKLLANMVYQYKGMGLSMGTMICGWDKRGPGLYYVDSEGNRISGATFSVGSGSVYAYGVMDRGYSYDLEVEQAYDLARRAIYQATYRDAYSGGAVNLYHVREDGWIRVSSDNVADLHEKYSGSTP

[2] = biological target: T1, Proteasome Macropain subunit MB1 (Homo sapiens); experiment: Reversible inhibition of chymotrypsin-like activity of human 20S proteasome beta 5 subunit using Suc-LLVY-AMC as substrate incubated for 12 hrs prior to substrate addition followed by compound wash out measured after 1 hr by dialysis method
[3] = system: HCT-116; experiment: Inhibition of proteasome in human HCT116 cells assessed as accumulation of p53 by Western blotting analysis; format: cell-based
How it was run: (§1)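 Cell extracts were immunoblotted for p53, read as a cellular marker of proteasome blockade, and for cleaved PARP, read as an apoptosis marker.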

[4] = system: HCT-116; experiment: Cell cycle arrest in human HCT116 cells assessed as accumulation at G2/M phase after 24 hrs by propidium iodide staining-based flow cytometric analysis; format: functional
[5] = biological target: T2, Proteasome Macropain subunit MB1 (Homo sapiens, UniProt P28074); experiment: Inhibition of chymotrypsin-like activity of human 20S proteasome beta 5 subunit using Suc-LLVY-AMC as substrate after 60 mins by fluorescence assay
T2 sequence (P28074 whole entry): T1 sequence (whole entry)

[6] = biological target: T3, Proteasome subunit beta type-8 (Homo sapiens) (UniProt P28062); experiment: Inhibition of chymotrypsin-like activity of human 20S immunoproteasome beta 5 subunit using […] at 0.3 uM incubated for 5 mins prior to […] measured after 1 hr by ELISA
T3 sequence (whole entry): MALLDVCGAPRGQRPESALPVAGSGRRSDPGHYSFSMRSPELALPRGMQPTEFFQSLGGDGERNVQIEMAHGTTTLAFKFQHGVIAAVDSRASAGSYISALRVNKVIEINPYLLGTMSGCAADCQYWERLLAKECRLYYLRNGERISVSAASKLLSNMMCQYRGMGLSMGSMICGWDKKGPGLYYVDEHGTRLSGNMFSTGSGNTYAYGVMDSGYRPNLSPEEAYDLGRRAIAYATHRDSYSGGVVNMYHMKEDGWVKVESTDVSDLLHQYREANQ

[7] = system: HCT-116; experiment: Cytotoxicity against human HCT116 cells after 72 hrs by CCK-8 assay; format: functional, cell-based; conditions: HCT-116, 72 h
[8] = system: HCT-116; experiment: Induction of apoptosis in human HCT116 cells assessed as induction of PARP cleavage by Western blotting analysis; format: functional, cell-based; how it was run: as §1
[9] = biological target: T1, Proteasome Macropain subunit MB1 (Homo sapiens); conditions: 2.5 uM
[10] = biological target: T3, Proteasome subunit beta type-8 (Homo sapiens); experiment: Inhibition of chymotrypsin-like activity of human 20S immunoproteasome beta 5 subunit using […] at 2.5 uM incubated for 5 mins prior to […] measured after 1 hr by ELISA
[11] = biological target: T1, Proteasome Macropain subunit MB1 (Homo sapiens); experiment: Irreversible inhibition of chymotrypsin-like activity of human 20S proteasome beta 5 subunit using Suc-LLVY-AMC as substrate incubated for 12 hrs prior to substrate addition followed by compound wash out measured after 1 hr by dialysis method
[12] = Half life in TEAA buffer at pH 7.4 by HPLC analysis; format: physicochemical
How it was run: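 Compound incubated in 0.1 M triethylammonium acetate (TEAA) buffer, pH 7.4, at 37 °C. The time course was recorded by HPLC, and the half-life (t1/2) was determined from that time course.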

SMILES: CC[C@H](C)[C@@H]1C(=O)O[C@H]1C(=O)N[C@H]1C[C@H]1C[C@@H](CCc1ccccc1)NC(=O)[C@H](C)NC(=O)OCc1ccccc1
- inhibition [1]: Active
- inhibition [2]: Active
- p53 accumulation (active/inactive) [3]: Active
- Activity [4]: Active
- pIC50 [5]: 8.24
- inhibition [6]: Active
- pIC50 [7]: 5.74
- Activity [8]: Active

SMILES: C=C[C@H](C[C@@H]1C[C@@H]1NC(=O)[C@@H]1OC(=O)[C@H]1[C@@H](C)CC)NC(=O)[C@H](C)NC(C)=O
- pIC50 [5]: 6.64

SMILES: CC[C@H](C)[C@@H]1C(=O)O[C@H]1C(=O)N[C@H]1C[C@H]1C[C@@H](Cc1ccc2ccccc2c1)NC(=O)[C@H](C)NC(=O)OCc1ccccc1
- pIC50 [5]: 6.70

SMILES: CC[C@H](C)[C@@H]1C(=O)O[C@H]1C(=O)N[C@H]1C[C@H]1C[C@H](NC(=O)[C@H](C)N)C(=O)O [BELACTOSIN A]
- inhibition [1]: Active
- pIC50 [5]: 5.84
- inhibition [6]: Active

SMILES: CC[C@H](C)[C@@H]1C(=O)O[C@H]1C(=O)N[C@H]1C[C@H]1C[C@H](NC(=O)[C@H](C)NC(=O)OCc1ccccc1)c1ccccc1
- pIC50 [5]: 7.05

SMILES: C=C[C@H](C[C@@H]1C[C@@H]1NC(=O)[C@@H]1OC(=O)[C@H]1[C@@H](C)CC)NC(=O)C(C)C
- pIC50 [5]: 6.64

SMILES: C=C[C@H](C[C@@H]1C[C@@H]1NC(=O)[C@@H]1OC(=O)[C@H]1[C@@H](C)CC)NC(=O)C(C)(C)C
- pIC50 [5]: 6.68

SMILES: CC[C@H](C[C@@H]1C[C@@H]1NC(=O)[C@@H]1OC(=O)[C@H]1[C@@H](C)CC)NC(=O)[C@H](C)NC(=O)OCc1ccccc1
- pIC50 [5]: 7.42

SMILES: CC[C@H](C)[C@@H]1C(=O)O[C@H]1C(=O)N[C@H]1C[C@H]1C[C@@H](CCc1ccccc1)NC(=O)[C@H](C)NC(=O)c1ccc2ccccc2c1
- p53 accumulation (active/inactive) [3]: Active
- Activity [4]: Active
- pIC50 [5]: 8.00
- pIC50 [7]: 6.10
- Activity [8]: Active

SMILES: CC[C@H](C)[C@@H]1C(=O)O[C@H]1C(=O)N[C@H]1C[C@H]1C[C@@H](CCc1cccc2ccccc12)NC(=O)[C@H](C)NC(=O)OCc1ccccc1
- pIC50 [5]: 7.20

SMILES: CC[C@H](C)[C@@H]1C(=O)O[C@H]1C(=O)N[C@H]1C[C@H]1C[C@@H](CCCc1ccccc1)NC(=O)[C@H](C)NC(=O)OCc1ccccc1
- pIC50 [5]: 7.46

SMILES: CC[C@H](C)[C@@H]1C(=O)O[C@H]1C(=O)N[C@H]1C[C@H]1C[C@@H](Cc1cccc2ccccc12)NC(=O)[C@H](C)NC(=O)OCc1ccccc1
- pIC50 [5]: 6.89

SMILES: C=C[C@H](C[C@@H]1C[C@@H]1NC(=O)[C@@H]1OC(=O)[C@H]1[C@@H](C)CC)NC(=O)[C@H](C)NC(=O)c1ccccc1
- pIC50 [5]: 7.10

SMILES: C=C[C@H](C[C@@H]1C[C@@H]1NC(=O)[C@@H]1OC(=O)[C@H]1[C@@H](C)CC)NC(=O)[C@H](Cc1c[nH]c2ccccc12)NC(=O)OCc1ccccc1
- pIC50 [5]: 7.55

SMILES: CC(=O)N[C@@H](CSC(=O)[C@]1([C@@H](O)C(C)C)NC(=O)[C@H](C)[C@@H]1O)C(=O)O
- inhibition [9]: Active
- inhibition [10]: Active

SMILES: CC[C@H](C)[C@@H]1C(=O)O[C@H]1C(=O)N[C@H]1C[C@H]1C[C@@H](CCc1ccccc1)NC(=O)c1ccc2ccccc2c1
- pIC50 [5]: 7.48

SMILES: C=C[C@H](C[C@@H]1C[C@@H]1NC(=O)[C@@H]1OC(=O)[C@H]1[C@@H](C)CC)NC(=O)[C@@H](C)NC(=O)OCc1ccccc1
- pIC50 [5]: 7.24

SMILES: C=C[C@H](C[C@@H]1C[C@@H]1NC(=O)[C@@H]1OC(=O)[C@H]1[C@@H](C)CC)NC(=O)[C@H](C)NC(=O)OCc1ccccc1
- Activity [4]: Active
- pIC50 [5]: 7.31
- pIC50 [7]: 6.04

SMILES: CC(C)C[C@H](NC(=O)[C@H](CCc1ccccc1)NC(=O)CN1CCOCC1)C(=O)N[C@@H](Cc1ccccc1)C(=O)N[C@@H](CC(C)C)C(=O)[C@@]1(C)CO1
- inhibition [11]: Active

SMILES: C=C[C@H](C[C@@H]1C[C@@H]1NC(=O)[C@@H]1OC(=O)[C@H]1[C@@H](C)CC)NC(=O)[C@H](C)N
- pIC50 [5]: 6.52

SMILES: C=C[C@H](C[C@@H]1C[C@@H]1NC(=O)[C@@H]1OC(=O)[C@H]1[C@@H](C)CC)NC(=O)[C@H](C)NC(=O)c1ccc2ccccc2c1
- p53 accumulation (active/inactive) [3]: Active
- Activity [4]: Active
- pIC50 [5]: 7.60
- pIC50 [7]: 5.58
- Activity [8]: Active

SMILES: CC(C)[C@H](O)[C@@]12NC(=O)[C@H](C)[C@@H]1OC2=O [OMURALIDE]
- half-life [12]: 13 min

SMILES: C=C[C@H](C[C@@H]1C[C@@H]1NC(=O)[C@@H]1OC(=O)[C@H]1[C@@H](C)CC)NC(=O)[C@H](Cc1ccccc1)NC(=O)OCc1ccccc1
- p53 accumulation (active/inactive) [3]: Active
- Activity [4]: Active
- pIC50 [5]: 7.52
- pIC50 [7]: 5.38
- Activity [8]: Active

SMILES: COc1ccc(C[C@H](NC(=O)[C@H](C)NC(=O)CN2CCOCC2)C(=O)N[C@@H](Cc2ccccc2)C(=O)[C@]2(C)CO2)cc1
- inhibition [1]: Active
- inhibition [6]: Active

SMILES: C=C[C@H](C[C@@H]1C[C@@H]1NC(=O)[C@@H]1OC(=O)[C@H]1[C@@H](C)CC)NC(=O)c1ccc2ccccc2c1
- p53 accumulation (active/inactive) [3]: Active
- Activity [4]: Active
- pIC50 [5]: 7.22
- pIC50 [7]: 4.95
- Activity [8]: Active

SMILES: C=C[C@H](C[C@@H]1C[C@@H]1NC(=O)[C@@H]1OC(=O)[C@H]1[C@@H](C)CC)NC(=O)c1ccccc1
- pIC50 [5]: 6.89

SMILES: CC[C@H](C)[C@@H]1C(=O)O[C@H]1C(=O)N[C@H]1C[C@H]1C[C@@H](CCc1ccccc1)NC(=O)[C@H](C)N
- half-life [12]: 600 min

SMILES: C=C[C@H](C[C@@H]1C[C@@H]1NC(=O)[C@@H]1OC(=O)[C@H]1[C@@H](C)CC)NC(=O)[C@H](CC(C)C)NC(=O)OCc1ccccc1
- pIC50 [5]: 7.33

SMILES: CC[C@H](C)[C@@H]1C(=O)O[C@H]1C(=O)N[C@H]1C[C@H]1C[C@@H](Cc1ccccc1)NC(=O)[C@H](C)NC(=O)OCc1ccccc1
- pIC50 [5]: 7.85

SMILES: C=C[C@H](C[C@@H]1C[C@@H]1NC(=O)[C@@H]1OC(=O)[C@H]1[C@@H](C)CC)NC(=O)CNC(=O)OCc1ccccc1
- pIC50 [5]: 7.39

SMILES: CC[C@H](C)[C@@H]1C(=O)O[C@H]1C(=O)N[C@H]1C[C@H]1C[C@@H](CCc1ccc2ccccc2c1)NC(=O)[C@H](C)NC(=O)OCc1ccccc1
- pIC50 [5]: 7.54

SMILES: C[C@@]12OC(=O)[C@]1([C@@H](O)[C@@H]1C=CCCC1)NC(=O)[C@@H]2CCCl [MARIZOMIB]
- half-life [12]: 56 min

SMILES: CC(C)C[C@H](NC(=O)[C@H](Cc1ccccc1)NC(=O)c1cnccn1)B(O)O [BORTEZOMIB]
- inhibition [2]: Active
- p53 accumulation (active/inactive) [3]: Active
- Activity [4]: Active
- pIC50 [7]: 8.00
- Activity [8]: Active

SMILES: C=C[C@H](C[C@@H]1C[C@@H]1NC(=O)[C@@H]1OC(=O)[C@H]1[C@@H](C)CC)NC(=O)[C@H](C)NC(=O)OC(C)(C)C
- pIC50 [5]: 7.11
